Data: ChEMBL document CHEMBL1157787, “Design, synthesis and evaluation of progesterone-adenine hybrids as bivalent inhibitors of P-glycoprotein-mediated multidrug efflux” (Bioorg Med Chem Lett, 2010)

Columns and labels:
K562 = assay: Cytotoxicity against human K562 cells expressing very low P-glycoprotein at 10 uM after 24 hrs relative to control
[1] = target: T1, ATP-dependent translocase ABCB1 (Homo sapiens, UniProt P08183); assay: Inhibition of P-glycoprotein-mediated daunorubicin efflux in K562/R7 human leukemic cells overexpressing P-glycoprotein assessed as intracellular accumulation of daunorubicin at 10 uM after 1 hr by flow cytometry relative to progesterone; assay type: cell-based; parameters: scale not given: the % may be the effect or the level left
Summary of the method: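 Pgp-overexpressing resistant K562/R7 human leukemic cells; intracellular daunorubicin (1 μM) accumulation measured with compound at 10 μM. Accumulation with progesterone (10 μM) was set as 100%, and compound values were expressed as percent of that, with standard deviation.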

[2] = target: T1, ATP-dependent translocase ABCB1; assay: Inhibition of P-glycoprotein-mediated daunorubicin efflux in K562/R7 human leukemic cells overexpressing P-glycoprotein assessed as intracellular accumulation of daunorubicin at 10 uM after 1 hr by flow cytometry; assay type: cell-based; parameters: scale not given: the % may be the effect or the level left
Summary of the method: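 K562/R7 human leukemic cells overexpressing Pgp; intracellular daunorubicin (1 μM) accumulation measured with test compounds at 10 μM. Progesterone (10 μM) served as positive control; accumulation with progesterone set as 100%, values expressed as percent of progesterone accumulation; standard deviation reported.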

T1 sequence (P08183 whole entry): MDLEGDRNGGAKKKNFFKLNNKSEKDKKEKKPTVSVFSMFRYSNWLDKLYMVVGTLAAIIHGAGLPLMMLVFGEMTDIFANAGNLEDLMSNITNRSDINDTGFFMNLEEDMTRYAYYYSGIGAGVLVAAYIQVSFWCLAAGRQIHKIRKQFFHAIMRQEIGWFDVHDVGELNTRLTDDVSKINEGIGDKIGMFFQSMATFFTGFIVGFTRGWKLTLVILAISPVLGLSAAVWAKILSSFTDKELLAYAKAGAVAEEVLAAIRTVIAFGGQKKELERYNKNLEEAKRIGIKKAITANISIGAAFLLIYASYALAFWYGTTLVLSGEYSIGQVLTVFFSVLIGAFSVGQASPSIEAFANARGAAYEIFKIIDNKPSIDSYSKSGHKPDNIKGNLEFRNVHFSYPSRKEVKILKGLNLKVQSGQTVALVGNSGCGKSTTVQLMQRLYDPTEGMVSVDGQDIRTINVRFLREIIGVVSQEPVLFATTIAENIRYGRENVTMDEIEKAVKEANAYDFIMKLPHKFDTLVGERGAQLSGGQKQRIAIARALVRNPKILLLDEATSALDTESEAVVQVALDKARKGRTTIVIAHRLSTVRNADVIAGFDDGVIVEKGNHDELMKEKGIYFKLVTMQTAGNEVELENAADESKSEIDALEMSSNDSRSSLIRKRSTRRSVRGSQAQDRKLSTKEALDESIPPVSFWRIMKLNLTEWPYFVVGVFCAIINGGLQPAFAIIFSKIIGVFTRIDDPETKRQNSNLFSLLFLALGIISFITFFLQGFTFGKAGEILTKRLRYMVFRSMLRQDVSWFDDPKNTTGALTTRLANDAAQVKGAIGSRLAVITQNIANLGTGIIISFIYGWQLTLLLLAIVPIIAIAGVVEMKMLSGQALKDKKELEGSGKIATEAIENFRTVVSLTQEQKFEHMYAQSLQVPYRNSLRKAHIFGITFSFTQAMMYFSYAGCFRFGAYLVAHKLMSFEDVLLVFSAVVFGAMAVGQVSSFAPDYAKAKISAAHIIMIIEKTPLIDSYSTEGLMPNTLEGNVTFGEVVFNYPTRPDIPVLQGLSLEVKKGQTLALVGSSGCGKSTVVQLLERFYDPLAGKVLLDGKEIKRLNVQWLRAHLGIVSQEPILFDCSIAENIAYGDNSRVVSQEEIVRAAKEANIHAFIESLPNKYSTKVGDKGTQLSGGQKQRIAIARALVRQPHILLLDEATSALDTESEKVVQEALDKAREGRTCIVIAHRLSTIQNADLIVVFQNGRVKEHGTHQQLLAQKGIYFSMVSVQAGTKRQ

Activity [1]	Structure (SMILES)	Activity (K562)	Activity [2]
72.2%	C[C@]12CC[C@H]3[C@@H](CCC4=CC(=O)CC[C@@]43C)[C@@H]1CC[C@@H]2C(=O)NC/C=C/Cn1cnc2c(N)ncnc21	80%	
86.2%	C[C@]12CC[C@H]3[C@@H](CCC4=CC(=O)CC[C@@]43C)[C@@H]1CC[C@@H]2C(=O)NC/C=C\Cn1cnc2c(N)ncnc21	80%	
78%	C[C@]12CC[C@H]3[C@@H](CCC4=CC(=O)CC[C@@]43C)[C@@H]1CC[C@@H]2C(=O)NCCCCn1cnc2c(N)ncnc21	80%	
110.9%	C[C@]12CC[C@H]3[C@@H](CCC4=CC(=O)CC[C@@]43C)[C@@H]1CC[C@@H]2C(=O)NCCCCCCn1cnc2c(N)ncnc21	80%	
98.9%	C[C@]12CC[C@H]3[C@@H](CCC4=CC(=O)CC[C@@]43C)[C@@H]1CC[C@@H]2C(=O)NC[C@H]1CC[C@H](Cn2cnc3c(N)ncnc32)CC1	80%	
98.1%	C[C@]12CC[C@H]3[C@@H](CCC4=CC(=O)CC[C@@]43C)[C@@H]1CC[C@@H]2C(=O)NCc1ccc(Cn2cnc3c(N)ncnc32)cc1	80%	
61.2%	C[C@]12CC[C@H]3[C@@H](CCC4=CC(=O)CC[C@@]43C)[C@@H]1CC[C@@H]2C(=O)NCC#CCn1cnc2c(N)ncnc21	80%	
	CC(=O)[C@H]1CC[C@H]2[C@@H]3CCC4=CC(=O)CC[C@]4(C)[C@H]3CC[C@]12C [PROGESTERONE]		25%
